Legend:
[1] = tested on: Human alphaherpesvirus 3; assay: Antiviral activity against TK+ VZV OKA in HEL cells assessed as reduction of virus plaque formation after 5 days; type: functional, organism-based; conditions: Human alphaherpesvirus 3, OKA, 120 h
[2] = Cytotoxicity against HEL cells assessed as alteration in cell morphology after 3 days; type: cell-based; conditions: human
[3] = target: T1, Thymidine kinase (Varicella-zoster virus (strain Dumas) (HHV-3) (Human herpesvirus 3), UniProt P09250); assay: Inhibition of VZV thymidine kinase; design: species or system Human alphaherpesvirus 3
T1 sequence (P09250 whole entry): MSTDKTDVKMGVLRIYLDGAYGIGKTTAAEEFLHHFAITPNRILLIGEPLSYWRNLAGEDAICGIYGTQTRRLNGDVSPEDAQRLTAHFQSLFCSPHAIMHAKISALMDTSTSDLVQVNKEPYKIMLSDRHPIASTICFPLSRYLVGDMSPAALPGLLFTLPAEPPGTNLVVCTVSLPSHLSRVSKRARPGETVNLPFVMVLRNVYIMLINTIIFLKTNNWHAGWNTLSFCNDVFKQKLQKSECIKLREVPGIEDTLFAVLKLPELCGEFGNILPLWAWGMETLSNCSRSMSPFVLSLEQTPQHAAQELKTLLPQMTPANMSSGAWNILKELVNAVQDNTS
Summary of the method: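 VZV TK enzyme assay in 50 mM Tris-HCl pH 8.0 with 2.5 mM MgCl2, 10 mM DTT, 2.5 mM ATP, 10 mM NaF, 1.0 mg/mL BSA and 1 µM [CH3-3H]dThd (0.1 µCi). Run 30 min at 37 °C, spotted on DE-81 discs, washed, radioactivity counted.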

[4] = Cytotoxicity against HEL cells after 3 days; type: cell-based; conditions: human
Summary of the method: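 HEL cells were seeded at 5 × 10^3 cells/well and allowed to grow for 24 h. Medium containing graded compound concentrations was then added, followed by 3 days at 37 °C. Cell number was counted with a Coulter counter.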

[5] = tested on: Human alphaherpesvirus 3; assay: Antiviral activity against thymidine kinase deficient VZV 07/1 in HEL cells assessed as reduction of virus plaque formation after 5 days; type: functional, organism-based; conditions: Human alphaherpesvirus 3, 07/1, HEL, 120 h
[6] = tested on: Human alphaherpesvirus 3; assay: Antiviral activity against TK+ VZV YS in HEL cells assessed as reduction of virus plaque formation after 5 days; type: functional, organism-based; conditions: Human alphaherpesvirus 3, YS, 120 h
[7] = tested on: Human betaherpesvirus 5; assay: Antiviral activity against HCMV Davis in HEL cells assessed as reduction of virus plaque formation after 7 days; type: functional, organism-based; conditions: Human betaherpesvirus 5, Davis, 168 h
Summary of the method: (§1)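 Confluent HEL fibroblasts were infected with HCMV at 100 pfu per well. After 2 h the residual virus was removed and medium with a range of compound concentrations was added (duplicate). Cells were incubated 7 days at 37 °C, then fixed with ethanol and stained with Giemsa. Virus-induced cytopathicity was scored microscopically, and EC50 was read from graphic plots of % cytopathicity versus concentration.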

[8] = tested on: Human alphaherpesvirus 3; assay: Antiviral activity against thymidine kinase deficient VZV YS/R in HEL cells assessed as reduction of virus plaque formation after 5 days; type: functional, organism-based; conditions: Human alphaherpesvirus 3, YS/R, 120 h
[9] = tested on: Human betaherpesvirus 5; assay: Antiviral activity against HCMV AD169 in HEL cells assessed as reduction of virus plaque formation after 7 days; type: functional, organism-based; conditions: Human betaherpesvirus 5, AD169, HEL, 168 h; summary of the method: as §1

| SMILES | EC50 [1] [µM] | MCC at 72 h [2] [µM] | IC50 [3] [µM] | CC50 at 72 h [4] [µM] | EC50 [5] [µM] | EC50 [6] [µM] | EC50 [7] [µM] | EC50 [8] [µM] | EC50 [9] [µM] |
| --- | --- | --- | --- | --- | --- | --- | --- | --- | --- |
| CCCCCCc1ccc(-c2cc3cn([C@H]4C[C@H](O)[C@@H](CO)O4)c(=O)nc3o2)cn1 | 0.14 | 100 | 30 | > 50 | > 20 | 0.09 | > 20 | > 20 | > 20 |
| CCCCCc1ccc(C#Cc2cc3cn([C@H]4C[C@H](O)[C@@H](CO)O4)c(=O)nc3o2)cc1 | 17 | 470 |  | 110 | 71 | 19 | 11 |  | 13 |
| Nc1nc2c(ncn2COCCO)c(=O)[nH]1 [ACYCLOVIR] |  | > 220 |  | > 890 |  |  |  |  |  |
| CCCCCc1ccc(-c2cc3cn([C@H]4C[C@H](O)[C@@H](CO)O4)c(=O)nc3o2)cn1 | 0.13 | 100 | 18 | > 50 | > 20 | 0.09 | > 20 | > 20 | > 20 |
| CCCCCCCCC#Cc1cc2cn([C@H]3C[C@H](O)[C@@H](CO)O3)c(=O)nc2o1 |  |  | 217 |  |  |  |  |  |  |
| CCCCc1ccc(-c2cc3cn([C@H]4C[C@H](O)[C@@H](CO)O4)c(=O)nc3o2)nc1 | 0.23 | > 100 | 34 | > 50 | > 100 | 0.36 | > 100 | > 100 | > 100 |
| CCCCCCc1ccc(-c2cc3cn([C@H]4C[C@H](O)[C@@H](CO)O4)c(=O)nc3o2)nc1 | 0.06 | > 100 | 3.7 | > 50 | > 100 | 0.045 | > 100 | 70 | > 100 |
| Cc1ccc(C#Cc2cc3cn([C@H]4C[C@H](O)[C@@H](CO)O4)c(=O)nc3o2)cc1 | 66 | ≥ 510 |  | 510 | 36 | 41 | > 130 |  | 510 |
| CCCCCCc1cnc(-c2cc3cn([C@H]4C[C@H](O)[C@@H](CO)O4)c(=O)nc3o2)nc1 | 0.63 | > 100 | 15 | > 50 | > 100 | 0.71 | > 100 | > 100 | > 100 |
| O=c1nc2oc(C#Cc3ccccc3)cc2cn1[C@H]1C[C@H](O)[C@@H](CO)O1 | ≥ 140 | > 570 | 493 | > 570 | > 140 | 99 | > 140 | > 140 | > 140 |
| CCCCCc1cnc(-c2cc3cn([C@H]4C[C@H](O)[C@@H](CO)O4)c(=O)nc3o2)nc1 | 1.9 | > 100 | 24 | > 50 | > 100 | 2 | > 100 | > 100 | > 100 |
| CCCCCc1ccc(CCc2cc3cn([C@H]4C[C@H](O)[C@@H](CO)O4)c(=O)nc3o2)cc1 | 18 | ≥ 470 |  | > 470 | > 120 |  | > 120 |  | > 120 |
| Cc1ccc(CCc2cc3cn([C@H]4C[C@H](O)[C@@H](CO)O4)c(=O)nc3o2)cc1 | > 140 | 540 |  | > 540 | > 140 |  | > 540 |  | > 540 |
| Nc1nc2c(ncn2COC(CO)CO)c(=O)[nH]1 [GANCICLOVIR] |  | > 200 |  | > 200 |  | 2.3 | 8.7 |  |  |
| CCCCCc1ccc(-c2cc3cn([C@H]4C[C@H](O)[C@@H](CO)O4)c(=O)nc3o2)nc1 | 0.07 | > 100 | 4.2 | > 50 | > 100 |  | > 100 | > 100 | > 100 |
| CCCCCCCCCCc1cc2cn([C@H]3C[C@H](O)[C@@H](CO)O3)c(=O)nc2o1 | 0.094 | ≥ 130 | ≥ 500 | > 510 | > 51 | 0.066 | 64 | > 51 | > 130 |
| CCCc1ccc(C#Cc2cc3cn([C@H]4C[C@H](O)[C@@H](CO)O4)c(=O)nc3o2)cc1 | 41 | 87 |  | > 120 | > 50 | 27 | 8.7 | > 50 | 15 |
| CCCCCCCC/C=C/c1cc2cn([C@H]3C[C@H](O)[C@@H](CO)O3)c(=O)nc2o1 | 1.2 | ≥ 120 | 65 | 230 | > 48 | 0.72 | 8.4 | 26 | 22 |
| CCCc1ccc(CCc2cc3cn([C@H]4C[C@H](O)[C@@H](CO)O4)c(=O)nc3o2)cc1 | > 130 | ≥ 130 | > 500 | > 130 | > 50 | ≥ 50 | > 130 | > 130 | > 130 |
| CCCCCc1ccc(-c2cc3cn([C@H]4C[C@H](O)[C@@H](CO)O4)c(=O)nc3o2)cc1 [CF1743] |  | > 1.3 |  |  |  |  |  |  |  |
| O=c1[nH]c(=O)n([C@H]2C[C@H](O)[C@@H](CO)O2)cc1/C=C/Br [BRIVUDINE] | 0.01 | > 150 |  | > 150 | ≥ 99 | 0.01 |  | ≥ 130 |  |
| O=c1nc2oc(CCc3ccccc3)cc2cn1[C@H]1C[C@H](O)[C@@H](CO)O1 | 380 | > 560 |  | > 560 | > 560 |  | > 560 |  | > 560 |
| CCCC#Cc1ccc(-c2cc3cn([C@H]4C[C@H](O)[C@@H](CO)O4)c(=O)nc3o2)cn1 | 0.09 | ≥ 100 | 2.9 | > 50 | > 20 | 0.06 | > 20 | > 20 | > 20 |

— ChEMBL document CHEMBL1148703, “Synthesis and antiviral evaluation of 6-(alkyl-heteroaryl)furo[2,3-d]pyrimidin-2(3H)-one nucleosides and analogues with ethynyl, ethenyl, and ethyl spacers at C6 of the furopyrimidine core” (J Med Chem, 2007)
